This is an account of results in ChEMBL document CHEMBL4602720, “Degradation versus Inhibition: Development of Proteolysis-Targeting Chimeras for Overcoming Statin-Induced Compensatory Upregulation of 3-Hydroxy-3-methylglutaryl Coenzyme A Reductase” (J Med Chem, 2020).

The target of experiment [1] is T1, Protein cereblon/3-hydroxy-3-methylglutaryl-coenzyme A reductase (Cricetulus griseus) (UniProt P00347+G3H338). The experiment in a line: Protac activity at CRBN/HMGCR in Insig-1/Insig-2 deficient Chinese hamster SRD15 cells assessed as HMGCR level at 0.03 uM after 16 hrs by immunoblotting analysis (reference value: 1). The method, boiled down:
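Dose-response in SRD15 cells in Medium A with 5% FBS, 16 h treatment, DMSO final 0.1% or lower. RIPA lysates immunoblotted for HMGCR. HMGCR densitometry normalized to actin, with the DMSO group set to 1. Three repeats. DC50 is taken from a dose-response fit of the semi-quantitative blots, mean of 3 independent experiments.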

Experiment [2] deals with T1, Protein cereblon/3-hydroxy-3-methylglutaryl-coenzyme A reductase (Cricetulus griseus). Description: Protac activity at CRBN/HMGCR in Insig-1/Insig-2 deficient Chinese hamster SRD15 cells assessed as HMGCR level at 1 uM after 16 hrs in presence of 1 uM pomalidomide by immunoblotting analysis (reference value: 1). (In western blotting, separated proteins are transferred to a membrane and probed.)

The target of experiment [3] is T2, Sterol regulatory element-binding protein 2 (Mus musculus) (UniProt Q3U1N2).
T2 sequence (whole entry): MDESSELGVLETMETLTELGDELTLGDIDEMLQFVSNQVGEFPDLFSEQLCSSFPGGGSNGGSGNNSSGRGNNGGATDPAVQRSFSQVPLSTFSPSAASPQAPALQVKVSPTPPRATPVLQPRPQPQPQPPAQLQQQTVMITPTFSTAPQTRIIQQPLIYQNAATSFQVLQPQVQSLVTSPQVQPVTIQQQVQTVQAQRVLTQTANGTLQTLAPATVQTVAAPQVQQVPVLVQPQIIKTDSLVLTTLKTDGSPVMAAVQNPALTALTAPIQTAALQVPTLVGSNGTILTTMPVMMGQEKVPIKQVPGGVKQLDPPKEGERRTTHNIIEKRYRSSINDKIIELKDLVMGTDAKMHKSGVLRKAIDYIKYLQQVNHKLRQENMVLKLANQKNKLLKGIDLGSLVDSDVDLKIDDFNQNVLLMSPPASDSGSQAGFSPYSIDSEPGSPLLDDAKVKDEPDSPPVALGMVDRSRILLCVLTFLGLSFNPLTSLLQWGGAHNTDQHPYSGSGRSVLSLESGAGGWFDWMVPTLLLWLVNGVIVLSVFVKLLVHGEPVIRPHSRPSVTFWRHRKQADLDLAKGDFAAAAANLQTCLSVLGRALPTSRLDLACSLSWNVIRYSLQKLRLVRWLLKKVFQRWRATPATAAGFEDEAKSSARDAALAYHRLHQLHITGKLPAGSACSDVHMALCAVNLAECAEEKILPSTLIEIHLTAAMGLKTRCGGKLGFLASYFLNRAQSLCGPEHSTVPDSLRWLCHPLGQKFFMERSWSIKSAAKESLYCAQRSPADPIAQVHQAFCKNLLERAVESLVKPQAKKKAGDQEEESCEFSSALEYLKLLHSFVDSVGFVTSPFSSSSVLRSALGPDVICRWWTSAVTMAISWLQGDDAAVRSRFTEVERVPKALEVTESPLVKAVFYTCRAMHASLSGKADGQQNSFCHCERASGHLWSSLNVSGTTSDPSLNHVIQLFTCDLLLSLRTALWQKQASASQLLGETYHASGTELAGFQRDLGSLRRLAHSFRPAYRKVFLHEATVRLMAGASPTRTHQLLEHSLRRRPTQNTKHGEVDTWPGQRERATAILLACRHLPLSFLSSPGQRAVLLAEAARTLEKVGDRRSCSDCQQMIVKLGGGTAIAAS
Description: Activation of SREBP2 pathway in mouse primary hepatocytes assessed as increase in LDLR mRNA expression at 0.3 to 1 uM afer 16 hrs by quantitative real-time PCR analysis. In kind it is cell-based.

The target of experiment [4] is T1, Protein cereblon/3-hydroxy-3-methylglutaryl-coenzyme A reductase (Cricetulus griseus). Description: Protac activity at CRBN/HMGCR in 5'-GCAAGGCAGUGUAUAUUAU-3' siRNA transfected in Insig-1/Insig-2 deficient Chinese hamster SRD15 cells assessed as induction of HMGCR degradation at 1 uM after 16 hrs by immunoblotting analysis. The method, boiled down:
(§1)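 SRD15 cells (Insig-1/Insig-2-deficient CHO-7) in Medium A with 5% FBS at 37 °C, 5% CO2; transfected with negative-control or Crbn-targeting siRNA duplexes for 48 h, then given 1 μM degrader for 16 h. HMGCR by SDS-PAGE immunoblot of RIPA lysates. Knockdown efficiency checked by qRT-PCR against hamster GAPDH, comparative CT method. n = 3 independent experiments.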

Experiment [5] has the same target. The experiment in a line: Protac activity at CRBN/HMGCR in 5'-CCAGAAACUGAAGAUGAAA-3' siRNA transfected in Insig-1/Insig-2 deficient Chinese hamster SRD15 cells assessed as induction of HMGCR degradation at 1 uM after 16 hrs by immunoblotting analysis. The method, boiled down:
as §1

Active and inactive are the calls of the source. The rule behind the calls is not given here.

`CC(C)c1c(C(=O)Nc2ccccc2)c(-c2cccc(OCCCc3cn(CCOCCOCCOCCOCCNc4cccc5c4C(=O)N(C4CCC(=O)NC4=O)C5=O)nn3)c2)c(-c2ccc(F)cc2)n1CC[C@@H](O)C[C@@H](O)CC(=O)O` (stereo not given in full): the fold change (FC) in experiment [1] was 0.6; in experiment [2] it was 1. The result in experiment [3] was Active. The result in experiment [4] and in experiment [5] was inactive.
